Screening results as filed in PubChem.
SR-BI DiI inh: inhibitors of mouse SR-BI mediated HDL lipid uptake | inhibition, % at 12.5 µM | 0.96% of 320,000 active | Q61009 | AID 488896 | ldlA[mSR-BI] CHO cells, DiI-HDL uptake fluorescence, 3 h;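 active means mean replicate inhibition of at least 70% and a set share of replicates each scoring 70 or more; inconclusive means meets just one of the two criteria; inactive means fails both criteria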;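 further: 0% = median of neutral control wells and 100% = median of positive control wells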
SR-BI DiI-HDL act: enhances SR-BI lipid uptake from DiI-HDL; 0.096% of 320,000 active; CHO ldlA[mSR-BI] cells, DiI-HDL uptake fluorescence, 3 h; 100 = double the neutral-control signal; activation, % at 12.5 µM; AID 504775;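 active means mean replicate activation of at least 60% and every replicate at or above 60%; inconclusive means mean or all-replicate condition met, but not both; inactive means mean below 60% and not all replicates reaching 60%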;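 further: 0% = median plate neutral-control signal and 100% = twice that signal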
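Test system: SR-BI-overexpressing, LDLR-lacking CHO cells. Measured by: DiI fluorescence, bottom read. Medium: Ham's F12 with 0.5% BSA, HEPES 25 mM, pH 7.4. Timing: 3 h uptake period with compound, 37 °C.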
Vif imaging: inhibitors of HIV Vif. 0.35% of 340,000 active. inhibition, % at 7.49 µM. HEK293T cells, Vif self-association by quenched fluorescence, imaging, 24 h; in the data active means inhibition above about 50%, passing the limit was not always enough; inconclusive means no clear call, values can overlap the other calls; inactive means below about 31%
PKA-R2B activ: PKA-R2B complex activation | PKA-R2B holoenzyme dissociation, Cy5-IP20 fluorescence polarization; R2B truncated from residue 108, S112A mutant; 0% DMSO only, 100% 113 µM cGMP | activation, % at 11.4 µM | 0.079% of 340,000 active;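 active means activation above a cutoff set at the mean over all compounds plus 3 SD, cut at about 18% in these data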;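 further: higher means more holoenzyme dissociation and a rise in polarization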
Target sequence (P31323 whole entry, looked up, other chains not shown, the tested form may be a part): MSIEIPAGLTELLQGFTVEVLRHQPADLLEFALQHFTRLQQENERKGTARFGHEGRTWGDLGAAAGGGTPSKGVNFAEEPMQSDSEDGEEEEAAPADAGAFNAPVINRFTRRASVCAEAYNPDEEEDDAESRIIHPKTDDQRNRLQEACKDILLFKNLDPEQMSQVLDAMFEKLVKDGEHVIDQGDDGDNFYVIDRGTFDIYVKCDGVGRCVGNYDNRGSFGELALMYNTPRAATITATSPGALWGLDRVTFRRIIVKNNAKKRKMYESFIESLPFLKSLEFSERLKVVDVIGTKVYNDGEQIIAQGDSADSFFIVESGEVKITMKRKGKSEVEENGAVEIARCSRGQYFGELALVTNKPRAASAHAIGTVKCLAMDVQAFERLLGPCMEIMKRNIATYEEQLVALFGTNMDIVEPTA
PKA-R1A act: PKA-R1A complex activation | P00514+P68181 | PKA-R1A dissociation, Cy5-IP20 fluorescence polarization; scaled: DMSO 0%, 113 µM cGMP 100% | 0.083% of 340,000 active | activation, % at 11.4 µM;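 active means percent activation above the mean of all tested compounds plus 3 SD, cut at about 19% in these data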;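 further: higher means more PKAc released from R1A so a rise in polarization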
* = called active by the depositor; i = inactive; ? = inconclusive; nt = no result shown. Shown are actives, neighbours in structure and some others; about 1.4% of the full set was active somewhere.

SMILES	SR-BI DiI inh	SR-BI DiI-HDL act	Vif imaging	PKA-R2B activ	PKA-R1A act
Fc1ccc(NCc2n[nH]c(=S)n2Cc2ccccc2)cc1	6.1	-6.1	62.3*	2.5	0.0
COc1cccc(C(=O)NNC2=C(C(=O)C(F)(F)F)CCC2)c1	113.2*	-113.2	-6.2	nt	nt
C=C(C)n1c(=O)n(Cc2ccc(C)cc2)c2ccccc21	10.0	-10.0	69.2*	-5.7	6.0
COc1ccccc1C=NNC(=O)NN=Cc1ccccc1OC	39.3	-39.3	-7.1	-5.0	1.4
COc1cccc(/C=N/NC(=O)N/N=C/c2cccc(OC)c2O)c1O	83.3*	-83.3	-1.7	5.4	-2.0
Cc1ccc(N2N=C(c3ccc(F)cc3)CC2c2ccco2)cc1 (centres undefined)	79.1*	-79.0	-3.9	-1.9	4.8
Cc1[nH]c2ccccc2c1/C=N/n1cnnc1	-29.4	29.4	-3.7	2.8	-0.4
CCOc1ccc(C(=O)Nc2c3c(nn2C(C)(C)C)CSC3)cc1OCC	75.3*	-75.3	-6.1	-1.6	-6.4
Nc1nc(SCC(=O)c2ccc(Br)s2)n[nH]1	i	640.8*	3.3	nt	nt
COc1ccc(-c2cc(C(F)(F)F)n3nc(C(=O)NCCN4CCOCC4)cc3n2)cc1	76.9*	-76.9	-0.6	-7.8	3.3
N#Cc1sc2nc(-c3cccs3)cc(-c3ccc(F)cc3)c2c1N	81.8*	-81.8	-13.0	-4.3	-10.0
CCC(=O)N1CCC1(C)C(=O)Nc1cccc(OC)c1OC (centres undefined)	nt	nt	13.4	nt	nt
CCNc1nc(NCC)nc(OCCOC(C)=O)n1	-17.3	17.3	27.4	2.7	-8.2
O=C(N/N=C/c1ccc([N+](=O)[O-])cc1)c1ccc(COc2ccccc2-c2ccccc2)cc1	99.3*	-99.3	3.9	-9.2	2.1
COc1ccc(NC(=O)Cn2ccc(C(F)(F)F)n2)cc1S(=O)(=O)N1CCOCC1	3.9	-3.9	4.2	-12.2	-1.4
O=C(NCc1nnnn1-c1ccc(F)cc1)c1ccc2c(c1)OCO2	nt	nt	-1.1	-1.0	7.2
COc1cc(N/N=C(\C)c2ccc(O)c(C)c2)nc(-c2ccccc2)n1	92.4*	-92.4	5.0	-7.1	2.3
COc1cc(C(=O)Nc2sc3c(c2C#N)CCN(C(C)=O)C3)cc(OC)c1OC	78.5*	-78.5	2.1	-2.8	-4.7
O=C(NCc1ccccc1)c1ccc(CS(=O)Cc2cccc(Cl)c2)o1 (centres undefined)	nt	nt	-6.4	0.3	7.8
CCN(CC(=O)NCCN1CCOCC1)S(=O)(=O)c1ccc(F)cc1	nt	nt	-10.2	-2.6	1.7
O=C(NN1CCCCC1)NN1CCCCC1	nt	nt	-2.3	nt	nt
CC(C)C(=O)NCCc1nc(-c2ccccc2Cl)no1	-6.3	6.3	83.3*	7.3	-0.2
O=C(Nc1nc2c(s1)CCCC2)c1cc(-c2ccncc2)nc2ccccc12	76.0*	-76.0	2.6	3.6	-16.5
CCNC(=O)c1cc2c(=O)n3cccc(C)c3nc2n(Cc2ccc(C)cc2)c1=N	-16.3	16.3	-1.5	4.0	-8.2
Nc1ccc(C(=O)n2c3ccccc3c3ccccc32)cc1	90.8*	-90.8	nt	-9.3	-15.9
SMILES	SR-BI DiI inh	SR-BI DiI-HDL act	Vif imaging	PKA-R2B activ	PKA-R1A act
COC(=O)c1c(N)sc(C(=O)NCCc2ccccc2)c1C	14.0	-14.0	-4.5	1.5	-14.2
COCc1cc(C)nc2sc(C(=O)Nc3ccccc3Br)c(N)c12	79.4*	-79.4	-11.3	-13.2	-9.6
COc1cc(/C=N\NC(=O)c2ccc(Cn3nc([N+](=O)[O-])c(Cl)c3C)o2)ccc1O	45.8	-45.8	5.3	-4.7	-5.3
C[N+]1=C(/C=C/Nc2ccccc2Cl)C(C)(C)c2ccccc21	17.3	-17.3	-10.7	-2.2	-5.1
COc1cc(OC)c(C2=NOC(C(=O)N3CCCc4ccccc43)C2)cc1Cl (centres undefined)	81.4*	-81.4	-5.5	-7.5	5.9
CC1(C(=O)NS(=O)(=O)c2cccc(C#N)c2)CCN1C(=O)CCc1ccccc1 (centres undefined)	nt	nt	1.4	nt	nt
Cc1cc(NC(=O)c2c(F)cccc2Cl)n(-c2nc3ccccc3[nH]2)n1	91.8*	-91.8	-9.1	0.6	-14.3
COc1ccccc1N1C(=O)c2cccc3c(N(C)CCO)ccc(c23)C1=O	10.2	-10.2	80.1*	-10.3	-5.3
Cc1c(C(=O)NCc2ccccn2)oc2ccc(S(=O)(=O)N3CCOCC3)cc12	2.9	-2.9	86.4*	-9.8	4.1
COc1cccc(/C=N/NC(=O)c2c(C)nc3ccc(Br)cn23)c1O	100.3*	-100.3	1.9	-15.3	-5.3
COc1ccc(CCNC(=O)c2ccc(NC(=O)CC3SC(N4CCCC4)=NC3=O)cc2)cc1OC (centres undefined)	51.8	-51.8	7.8	5.9	0.3
O=C1CCC/C(=N/Nc2ccc(Cl)cc2)C1	79.6*	-79.6	2.1	-2.6	-5.7
Cc1cccc(Nc2nc(-c3ccc(O)c(O)c3)cs2)n1	11.2	-11.2	63.9*	-4.7	0.6
CCc1cc2cc(C)c(C)cc2nc1SCC(=O)NNC(=O)c1ccco1	75.0*	-75.0	-6.2	8.8	-5.6
Cc1cc(=O)oc2c(C)c(OCC(=O)N3CCN(c4ccccc4)CC3)ccc12	17.1	-17.1	-2.3	-4.3	-3.0
CCC(C)Sc1ccc(-c2nc3cc(C)ccn3c2NC2CCCCC2)cc1 (centres undefined)	80.5*	-80.5	-5.0	-3.4	-7.2
Fc1cc(F)cc(NC(=S)Nc2ccccc2N2CCOCC2)c1	14.5	-14.5	nt	0.0	5.0
O=C(O)CN1CCNCCN(CC(=O)O)CCNCC1	-1.8	1.8	11.0	-6.0	-2.0
COc1ccc(/C=C2\SC(=S)N(CC(=O)NC3CCS(=O)(=O)C3)C2=O)cc1 (centres undefined)	13.5	-13.5	2.2	0.7	-1.7
CCCCCCSc1ccc([C@H]2N[C@@](CC(C)C)(C(=O)OC)[C@H]3C(=O)N(C)C(=O)[C@@H]23)cc1OC	2.5	-2.5	-3.1	-4.2	-0.5
COc1ccccc1CN1C(=O)[C@@H]2Cc3c([nH]c4ccccc34)C(C)(C)N2C1=O	76.2*	-76.2	8.5	-1.8	2.6
CN(C)S(=O)(=O)c1ccc(NC(=O)COC(=O)C2COc3ccccc3O2)cc1 (centres undefined)	-12.8	12.8	67.4*	4.4	4.4
CC(=O)[C@H]1CC[C@H]2[C@@H]3CCC4=CC(=O)CC[C@]4(C)[C@H]3[C@H](O)C[C@]12C	6.7	15.6	-5.2	-4.5	-2.9
